Here are results for 10 molecules from ChEMBL document CHEMBL1145734, “A study on the synthesis of antiangiogenic (+)-coronarin A and congeners from (+)-sclareolide” (Bioorg Med Chem Lett, 2003).

As usually defined, the IC50 is the concentration that gives 50% inhibition. Read a high IC50 as weaker potency. A word on the inhibition: it is the percentage by which the read-out fell short of the control. Lower therefore signals a weak effect.

The test system of experiment [1] is HUVEC. In words: Growth inhibitory activity against human umbilical vein endothelial cells (HUVEC) proliferation using MTT colorimetric method. The format is functional, cell-based. In a few lines:
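HUVEC seeded at 10,000 cells/well in growth-factor-containing EGM-2 and left 4 h to adhere. Compounds diluted in medium were added, followed by 72 h incubation at 37 in humidified 5% CO2. Viability was read by MTT colorimetric assay. IC50 came from nonlinear regression.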
On the technique in general: Formazan colour is commonly taken as a measure of viable cells.

The test system of experiment [2] is HUVEC. Kind of experiment: Percentage inhibition against growth factor induced tube formation by human umbilical vein endothelial cells (HUVEC) at 10 ug/mL concentration. The format is functional. In a few lines: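 HUVEC plated at 5000 cells/well on solidified Matrigel and incubated 16 h at 37 in humidified 5% CO2, with compound at 10 μg/mL, in triplicate. Cells were then stained with toluidine blue in 4% paraformaldehyde and photographed. A blinded observer counted tube branches per well. Inhibition was expressed relative to untreated control.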

≈ marks a conversion by molar mass, not a printed value. Some results are limits rather than exact numbers.

In the case of `C=C1[C@@H](O)C[C@H]2C(C)(C)CCC[C@]2(C)[C@H]1C[C@H](O)c1ccoc1`, in experiment [1], the IC50 worked out at 29.7 µg/mL (≈ 93.2 µM). Further, the inhibition at 10 µg/mL in experiment [2] was determined as 10%.

As for `C=C1[C@@H](O[Si](C)(C)C(C)(C)C)C[C@H]2C(C)(C)CCC[C@]2(C)[C@H]1C[C@@H](O)c1ccoc1`, half-maximal inhibition in experiment [1] (IC50) was put at 3.76 µg/mL (≈ 8.69 µM). In addition, the inhibition at 10 µg/mL in experiment [2] turned out to be 10%.

`C=C1[C@H](O)C[C@H]2C(C)(C)CCC[C@]2(C)[C@H]1/C=C/c1ccoc1`: the midpoint of inhibition in experiment [1], the IC50, lay at 3.12 µg/mL (≈ 10.4 µM). In experiment [2], this molecule gave an inhibition at 10 µg/mL of 90%.

Take `C=C1[C@@H](O)C[C@H]2C(C)(C)CCC[C@]2(C)[C@H]1/C=C/c1ccoc1` [CORONARIN A]: 4.22 µg/mL (≈ 14 µM) corresponded to half-maximal inhibition in experiment [1] (IC50). In addition, 10 µg/mL produced 55% inhibition in experiment [2].

As to `C=C1[C@@H](O)C[C@H]2C(C)(C)CCC[C@]2(C)[C@H]1C[C@@H](O)c1ccoc1`, the IC50 in experiment [1] was determined as 15 µg/mL (≈ 47.2 µM). The molecule further displayed an inhibition at 10 µg/mL in experiment [2] of 0%.

`C=C1[C@@H](O[Si](C)(C)C(C)(C)C)C[C@H]2C(C)(C)CCC[C@]2(C)[C@H]1/C=C/c1ccoc1`: the IC50 in experiment [1] is greater than 50 µg/mL. Further, the inhibition at 10 µg/mL in experiment [2] is 22%.

For `CC1(C)CCC[C@]2(C)[C@H]3CC(=O)O[C@]3(C)CC[C@@H]12`, in experiment [1], the IC50 was greater than 50 µg/mL.

Regarding `C=C1[C@@H](O[Si](C)(C)C(C)(C)C)C[C@H]2C(C)(C)CCC[C@]2(C)[C@H]1C[C@H](O)c1ccoc1`, 7.71 µg/mL (≈ 17.8 µM) corresponded to half-maximal inhibition in experiment [1] (IC50). For the same molecule, the inhibition at 10 µg/mL in experiment [2] came to 20%.

`C=C[C@](C)(O)CC[C@@H]1[C@@]2(C)CCCC(C)(C)[C@@H]2CC[C@@]1(C)O` [SCLAREOL] yielded an IC50 in experiment [1] greater than 50 µg/mL.

`C=C1[C@H](O[Si](C)(C)C(C)(C)C)C[C@H]2C(C)(C)CCC[C@]2(C)[C@H]1/C=C/c1ccoc1`: the IC50 in experiment [1] was greater than 50 µg/mL. Further, the inhibition at 10 µg/mL in experiment [2] was 5%.
